Data as given in ChEMBL document CHEMBL1141078, “Discovery of potent, nonsystemic apical sodium-codependent bile acid transporter inhibitors (Part 1)” (J Med Chem, 2005).

Columns and labels:
[1] = target: T1, Ileal sodium/bile acid cotransporter (Homo sapiens, UniProt Q12908); assay: In vitro inhibition of ASBT mediated uptake of [14C]taurocholate (5 uM) in Baby hamster cells expressing human IBAT; type: cell-based
T1 sequence (Q12908 whole entry): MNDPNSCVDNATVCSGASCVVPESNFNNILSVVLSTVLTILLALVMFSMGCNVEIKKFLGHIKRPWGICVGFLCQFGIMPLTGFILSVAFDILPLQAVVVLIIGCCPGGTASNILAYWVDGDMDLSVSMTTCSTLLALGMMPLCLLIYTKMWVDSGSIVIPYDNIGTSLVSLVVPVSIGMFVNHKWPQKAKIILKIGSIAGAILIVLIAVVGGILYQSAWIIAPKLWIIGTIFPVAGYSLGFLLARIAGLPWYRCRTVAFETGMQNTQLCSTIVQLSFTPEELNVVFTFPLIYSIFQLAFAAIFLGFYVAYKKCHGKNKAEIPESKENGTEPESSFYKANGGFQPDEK
In short: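 BHK cells stably transfected with human IBAT cDNA (H14) were seeded 24–72 h before assay at cell densities adjusted to that interval. Cells were washed, then incubated for 2 h at 37 °C in DMEM (4.5 g/L glucose, 0.2% fatty-acid-free BSA) with test compound and [14C]taurocholate. Wells were washed with cold PBS containing BSA and then with PBS alone. Cell-associated radioactivity was measured by scintillation counting, and IC50 values were derived.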

[2] = target: T1, Ileal sodium/bile acid cotransporter; assay: Effect on fecal bile acid in cholesterol-fed hamster; control is at 8.0; type: functional, Feces
[3] = target: T1, Ileal sodium/bile acid cotransporter; assay: Effect on 24 hr fecal weight in cholesterol-fed hamster; control is at 2.1; type: functional, Feces
[4] = target: T1, Ileal sodium/bile acid cotransporter; assay: Effect on serum total cholesterol in cholesterol-fed hamster; control is at 135; type: functional
[5] = target: T1, Ileal sodium/bile acid cotransporter; assay: Effect on fecal bile acids in cholesterol-fed hamster; control is at 6.2; type: functional, Feces
[6] = target: T1, Ileal sodium/bile acid cotransporter; assay: Effect on 24 hr fecal weight in cholesterol-fed hamster; control is at 2.3; type: functional, Feces
[7] = target: T1, Ileal sodium/bile acid cotransporter; assay: Effect on serum total cholesterol in cholesterol-fed hamster; control is at 143; type: functional
[8] = target: T1, Ileal sodium/bile acid cotransporter; assay: Effect on serum total cholesterol in cholesterol-fed hamster; control is at 129; type: functional
[9] = target: T1, Ileal sodium/bile acid cotransporter; assay: Effect on 24 hr fecal weight in cholesterol-fed hamster; control is at 1.7; type: functional, Feces
[10] = target: T1, Ileal sodium/bile acid cotransporter; assay: Effect on fecal bile acid in cholesterol-fed hamster; control is at 6.1; type: functional, Feces
[11] = target: T1, Ileal sodium/bile acid cotransporter; assay: Effect on 24 hr fecal weight in cholesterol-fed hamster; control is at 3.5; type: functional, Feces
[12] = target: T1, Ileal sodium/bile acid cotransporter; assay: Effect on fecal bile acid in cholesterol-fed hamster; control is at 8.7; type: functional, Feces
[13] = target: T1, Ileal sodium/bile acid cotransporter; assay: Effect on serum total cholesterol in cholesterol-fed hamster; control is at 195; type: functional

| Compound | IC50 [1] [nM] | other results |
| --- | --- | --- |
| CCCCC1(CCCC)CS(=O)(=O)c2ccc(N(C)C)cc2[C@@H](c2ccc(OC)cc2)[C@H]1O | 7 | – |
| CCCCC1(CCCC)CS(=O)(=O)c2c(cccc2N(C)C)[C@@H](c2ccc(F)cc2)[C@H]1O | 180 | – |
| CCCCC1(CCCC)CS(=O)(=O)c2ccc([N+](C)(C)C)cc2[C@@H](c2ccccc2)[C@H]1O | 210 | – |
| CCCCC1(CCCC)CS(=O)(=O)c2ccc(OC)cc2[C@@H](c2ccc(F)cc2)[C@H]1O | 50 | – |
| CCCCC1(CCCC)CS(=O)(=O)c2ccc(N(C)C)cc2[C@@H](c2ccc(F)cc2)[C@H]1O | 10 | – |
| C=CCCCCCCCCOc1ccc2c(c1)S(=O)(=O)C[C@@](CC)(CCCC)[C@H](O)[C@@H]2c1ccccc1 | 16000 | – |
| CCCC[C@]1(CC)CS(=O)(=O)c2ccc(NO)cc2[C@@H](c2ccccc2)[C@H]1O | 260 | – |
| CCCC[C@]1(CC)CS(=O)(=O)c2ccc(SC)cc2[C@@H](c2ccc(F)cc2)[C@H]1O | 19 | – |
| CC1(C)CS(=O)(=O)c2ccc(N)cc2[C@@H](c2ccccc2)[C@H]1O | > 50000 | – |
| CCCC[C@]1(CC)CS(=O)(=O)c2ccc(-c3ccccc3)cc2[C@@H](c2cccc(OC)c2)[C@H]1O | 180 | – |
| CCCCC1(CCCC)CS(=O)(=O)c2ccc(Br)cc2[C@@H](c2ccccc2Br)[C@H]1O | 550 | – |
| CCCCC1(CCCC)CS(=O)(=O)c2ccc(N(C)C)cc2[C@@H](c2ccccc2)[C@H]1O | 13 | – |
| CCCC[C@]1(CC)CS(=O)(=O)c2ccc(Br)cc2[C@@H](c2cccc(OC)c2)[C@H]1O | 70 | – |
| CCCCCC1(CCCCC)CS(=O)(=O)c2ccc(C)cc2[C@@H](c2ccc(F)cc2)[C@H]1O | 318 | – |
| CCCCC1(CCCC)CS(=O)(=O)c2c(F)cccc2[C@@H](c2ccc(F)cc2)[C@H]1O | 180 | – |
| CCCC[C@]1(CC)CS(=O)(=O)c2ccc(N(C)C)cc2[C@@H](c2ccccc2)[C@H]1O | 5 | FBA [2]: 13.7 ((mmol/day)/100g); Fecal weight [3]: 2.1 g; Total cholesterol [4]: 97 mg/dL |
| CCCC[C@]1(CC)CS(=O)(=O)c2ccc(NS(C)(=O)=O)cc2[C@@H](c2ccccc2)[C@H]1O | 600 | – |
| CCCC[C@]1(CC)CS(=O)(=O)c2ccc(NC(C)=O)cc2[C@@H](c2ccccc2)[C@H]1O | 90 | – |

| Compound | IC50 [1] [nM] | other results |
| --- | --- | --- |
| CCCCC1(CCCC)CS(=O)(=O)c2cc(OC)ccc2[C@@H](c2ccccc2)[C@H]1O | 190 | – |
| CCCC[C@]1(CC)CS(=O)(=O)c2ccc(N(O)C(=O)OC(C)(C)C)cc2[C@@H](c2ccccc2)[C@H]1O | 2670 | – |
| CCCC[C@]1(CC)CS(=O)(=O)c2ccc(N3CCCC3)cc2[C@@H](c2ccc(F)cc2)[C@H]1O | 59 | – |
| CCCC[C@]1(CC)CS(=O)(=O)c2cc(OC)ccc2[C@@H](c2ccccc2)[C@H]1O | 120 | FBA [5]: 11.9 ((mmol/day)/100g); Fecal weight [6]: 2.4 g; Total cholesterol [7]: 126 mg/dL |
| CCCC[C@]1(CC)CS(=O)(=O)c2ccc(C)cc2[C@@H](c2ccc(F)cc2)[C@H]1O | 21 | – |
| CCCC[C@]1(CC)CS(=O)(=O)c2ccc(NC(=O)OCc3ccccc3)cc2[C@@H](c2ccccc2)[C@H]1O | 400 | – |
| CCCC[C@]1(CC)CS(=O)(=O)c2ccc(N)cc2[C@@H](c2ccccc2)[C@H]1O | 68 | Total cholesterol [8]: 126 mg/dL; Fecal weight [9]: 1.6 g; FBA [10]: 8.8 ((mmol/day)/100g) |
| CCCCC1(CCCC)CS(=O)(=O)c2ccc(C)cc2[C@@H](c2ccc(F)cc2)[C@H]1O | 46 | – |
| CCCCC1(CCCC)CS(=O)(=O)c2c(OC)cc(N(C)C)cc2[C@@H](c2ccc(OC)cc2)[C@H]1O | 2 | – |
| CCCCCCNc1ccc2c(c1)[C@@H](c1ccccc1)[C@@H](O)[C@](CC)(CCCC)CS2(=O)=O | 1670 | – |
| CCCC[C@]1(CC)CS(=O)(=O)c2ccc(OC)cc2[C@@H](c2ccccc2)[C@H]1O | 55 | – |
| CCCCCC(=O)Nc1ccc2c(c1)[C@@H](c1ccccc1)[C@@H](O)[C@](CC)(CCCC)CS2(=O)=O | 300 | – |
| CCCCC1(CCCC)CS(=O)(=O)c2cc(N(C)C)ccc2[C@@H](c2ccccc2)[C@H]1O | 120 | – |
| CCCCC1(CCCC)CS(=O)(=O)c2ccc(N(C)C)cc2[C@@H](c2ccc(OCCOCCOCC[N+](CC)(CC)CC)cc2)[C@H]1O.[Br-] | 3 | Fecal weight [11]: 3.9 g; FBA [12]: 16.2 ((mmol/day)/100g); Total cholesterol [13]: 141 mg/dL |
| CCCC[C@]1(CC)CS(=O)(=O)c2ccccc2[C@H](c2ccccc2)[C@H]1O (racemic) | – | Inhibition [1]: 37% |
| CCCC[C@]1(CC)CS(=O)(=O)c2ccccc2[C@@H](c2ccccc2)[C@@H]1O (racemic) | 4800 | – |
| CCCC[C@]1(CC)CS(=O)(=O)c2ccccc2[C@@H](c2ccccc2)[C@H]1O (racemic) | 280 | – |
